The nature of data set [1]: Half life period was determined. The format is ADME. The conditions noted are these: rat.
Data set [2] is described as follows: Average half life period was determined. It is filed as ADME.
A short description of data set [3]: First order rate constant for Alkylation reaction by the compound (17 mM) at temperature 37 degrees C with 1 M lutidine at pH 7.4 in the presence of 10 mol equiv of sodium thiosulfate. It is filed as functional. The procedure, abridged: (§1)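 Run by 31P NMR in 1 M lutidine (D2O), "pH" 7.4 (corrected meter reading), 37 °C, with 10 mol equiv sodium thiosulfate as trapping agent. Overlapping A, B and C resonances were resolved by least-squares fitting to three Lorentzians or by Lorentz–Gauss resolution enhancement. This gave concentration–time estimates, from which k1 and k2 were derived.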

The nature of data set [4]: Pka value at 20 degrees C. The gist of the method: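 31P NMR chemical shift recorded in unbuffered water as a function of solution pH at 20 °C. The shift versus pH data were fitted to the Henderson–Hasselbalch equation to give the pKa.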
Data set [5] in a line: First order rate constant for Alkylation reaction by the compound (17 mM) at temperature 27 degrees C with 1 M lutidine at pH 7.4 in the presence of 10 mol equiv of 2-mercaptoethanol. The format is functional. The procedure, abridged: (§2)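 Decomposition followed over time by 31P NMR in 1 M lutidine buffer made with D2O, "pH" 7.4 (meter reading plus 0.4 unit for the deuterium isotope effect), with 2-mercaptoethanol as trapping agent. Concentrations of species A, B and C were tracked against time, and k1 (first alkylation) and k2 (second alkylation) were derived from them.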

A short description of data set [6]: First order rate constant for Alkylation reaction by the compound (17 mM) at temperature 47 degrees C with 1 M lutidine at pH 7.4 in the presence of 10 mol equiv of 2-mercaptoethanol. The format is functional. The gist of the method:
as §2

A short description of data set [7]: Second order rate constant for Alkylation reaction by the compound (17 mM) at temperature 47 degrees C with 1 M lutidine at pH 7.4 in the presence of 10 mol equiv of 2-mercaptoethanol. The format is functional. The gist of the method:
as §2

Data set [8] can be described thus: Second order rate constant for Alkylation reaction by the compound (17 mM) at temperature 37 degrees C with 1 M lutidine at pH 7.4 in the presence of 10 mol equiv of sodium thiosulfate. The format is functional. The gist of the method: as §1
The nature of data set [9]: Half life period for first alkylation reaction was determined. The format is ADME. The procedure, abridged:
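Half-life derived from the k1 value (first alkylation, i.e. mustard disappearance), measured by 31P NMR in 1 M lutidine, "pH" 7.4, 37 °C, with trapping agent.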

A short description of data set [10]: First order rate constant for Alkylation reaction by the compound (17 mM) at temperature 37 degrees C with 1 M lutidine at pH 7.4 in the presence of 10 mol equiv of 2-mercaptoethanol. The format is functional. The gist of the method: as §2
Data set [11] in a line: Second order rate constant for Alkylation reaction by the compound (17 mM) at temperature 37 degrees C with 1 M lutidine at pH 7.4 in the presence of 10 mol equiv of 2-mercaptoethanol. The format is functional. The procedure, abridged:
as §2

A short description of data set [12]: Second order rate constant for Alkylation reaction by the compound (17 mM) at temperature 27 degrees C with 1 M lutidine at pH 7.4 in the presence of 10 mol equiv of 2-mercaptoethanol. It is filed as functional. The gist of the method:
as §2

Data set [13] can be described thus: Second order rate constant for Alkylation reaction by the compound (11 mM) at temperature 20 degrees C with 1 M lutidine at pH 7.4 in the presence of 63 mol equiv of 2-mercaptoethanol. The format is functional. The gist of the method: as §2
Data set [14] is described as follows: First order rate constant for Alkylation reaction by the compound (17 mM) at temperature 20 degrees C with 1 M lutidine at […] in the presence of 10 mol equiv of 2-mercaptoethanol. It is filed as functional.
Data set [15] can be described thus: First order rate constant for Alkylation reaction by the compound (11 mM) at temperature 20 degrees C with 1 M lutidine at pH 7.4 in the presence of 63 mol equiv of 2-mercaptoethanol. It is filed as functional. The procedure, abridged:
as §2

Several values for one entry are separate records, joined by “and”; a condition that tells them apart may be missing. Identical values can stand only once.

The term half-life denotes how long it takes for the measured level to halve.

With `O=P1(NCCCl)OCCC(O)N1CCCl` (stereo unspecified) [ALDOIFOSFAMIDE], the half-life in data set [1] worked out at 1 h; in data set [2], 0.733 h.

For the molecule `OC1CCOP(NCCCl)N1CCCl` (trans isomer), the half-life in [2] turned out to be 1.03 h.

Regarding `O=P(O)(NCCCl)NCCCl` [PALIFOSFAMIDE], the K1 is 8.29 10e-3 min-1 in data set [3]; 2.36 10e-3 min-1 in data set [5]; 34.3 10e-3 min-1 in [6]; 9.03 10e-3 min-1 in data set [10]; 1.2 10e-3 min-1 in data set [14]; 1.07 10e-3 min-1 in data set [15]. The molecule further had a Pka in [4] of 4.28. Also, the K2 is 20 10e-3 min-1 in [7]; 4.29 10e-3 min-1 in data set [8]; 4.05 10e-3 min-1 in data set [11]; 1.14 10e-3 min-1 in [12]; 0.63 10e-3 min-1 in data set [13]. Also, the T1/2 in data set [9] is 1.28 h and 2.85 h.

The values are drawn from ChEMBL document CHEMBL1124552 (J Med Chem, 1989).
